The source made the active and inactive calls. The rule behind the calls is not given here.
Legend:
SK-N-MC [1] = experiment: Antiproliferative activity at human SK-N-MC cells after 72 hrs by MTT assay; format: functional, cell-based
MRC5 = experiment: Antiproliferative activity at human MRC5 cells after 72 hrs by MTT assay; format: functional, cell-based; settings: MRC5, 72 h
A549 = experiment: Antiproliferative activity at human A549 cells after 72 hrs by MTT assay; format: functional, cell-based; settings: Homo sapiens, A549, 72 h
DMS-53 [2] = experiment: Antiproliferative activity at human DMS53 cells after 72 hrs by MTT assay; format: functional, cell-based; settings: Homo sapiens, DMS-53, 72 h
SK-N-MC [3] = experiment: Induction of 59Fe mobilization in human SK-N-MC cells at 25 uM after 3 hrs by gamma-scintillation counter; format: functional
How it was run: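 SK-N-MC cells prelabeled with 59Fe-transferrin (0.75 μM) for 3 h/37 °C, then washed four times on ice with ice-cold PBS. Cells reincubated with or without chelators (25 μM) for 3 h/37 °C. Released 59Fe given as % of cellular 59Fe. Mean ± SD of three experiments.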

SK-N-MC [4] = experiment: Inhibition to 59Fe uptake from 59Fe-transferrin in human SK-N-MC cells at 25 uM after 3 hrs; format: functional; set-up: scale not given: the % may be the effect or the level left
How it was run: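 SK-N-MC cells labeled with 59Fe-transferrin (0.75 μM) for 3 h/37 °C with or without chelators (25 μM). Cells washed four times on ice with ice-cold PBS. Internalized 59Fe separated with Pronase (1 mg/mL) and expressed as % of control. Mean ± SD of three experiments.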

DMS-53 [5] = experiment: Antitumor activity against human DMS53 cell xenografted BALB/c nu/nu mouse assessed as reduction in tumor volume at 7.5 mg/kg, po administered for 3 times a week measured after 20 days (reference value: 997 155 mm'3); format: functional, organism-based; set-up: dose 7.5 mg/kg
How it was run: (§1)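 DMS-53 xenograft nude mice gavaged 3 times/week with agent in 30% propylene glycol/saline or with vehicle alone. Net tumor volume followed for 20 days; the study ended when control tumors neared the 1000 mm3 ethical limit. Tumors excised and wet-weighed on day 20. n = 6–11 mice/condition, mean ± SD.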

DMS-53 [6] = experiment: Antitumor activity against human DMS53 cells xenografted in BALB/c nu/nu mouse assessed as reduction of tumor volume at 6 mg/kg, iv administered for 5 days a week measured after 21 days (RVb = 922 94 mm'3); format: functional, organism-based; set-up: dose 6 mg/kg
How it was run: (§2)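 Nude mice bearing DMS-53 xenografts began dosing once tumors reached 100 mm3. Agents given iv by tail vein 5 days/week in vehicle of 30% propylene glycol/saline, with vehicle controls. Net tumor volume followed for 21 days. Mice sacrificed on day 21 and tumors excised and wet-weighed.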

DMS-53 [7] = experiment: Antitumor activity against human DMS53 cells xenografted in BALB/c nu/nu mouse assessed as reduction of tumor volume at 3 mg/kg, iv administered for 5 days a week measured after 21 days (RVb = 922 94 mm'3); format: functional, organism-based; set-up: dose 3 mg/kg; how it was run: as §2
DMS-53 [8] = experiment: Antitumor activity against human DMS53 cell xenografted BALB/c nu/nu mouse assessed as reduction in tumor volume at 10 mg/kg, po administered for 3 times a week measured after 20 days (reference value: 997 155 mm'3); format: functional, organism-based; set-up: dose 10 mg/kg; how it was run: as §1
SK-N-MC [9] = experiment: Inhibition to 59Fe uptake from 59Fe-transferrin in human SK-N-MC cells at 25 uM after 3 hrs relative to Dp4eT

Question: How did the IC50 (SK-N-MC [1]) turn out when `CN(C(=S)NN=C(c1ccccn1)c1ccccn1)c1ccccc1` was run?
Answer: Its IC50 is 6 nM.

Question: What does the source list for `O=C(N/N=C/c1c(O)ccc2ccccc12)c1ccncc1`?
Answer: IC50 (MRC5): > 10 µM; IC50 (A549): 2.2 µM; IC50 (DMS-53 [2]): 1.1 µM; Activity (SK-N-MC [3]): 44.9%; IC50 (SK-N-MC [1]): 1100 nM; Activity (SK-N-MC [4]): 5.3%

Question: With `CC(=O)N(O)CCCCCNC(=O)CCC(=O)N(O)CCCCCNC(=O)CCC(=O)N(O)CCCCCN` [DEFEROXAMINE] as the compound, how does the IC50 (MRC5) read?
Answer: The IC50 was greater than 10 µM.

Question: And the IC50 (A549)?
Answer: Its IC50 is 7.5 µM.

Question: And the IC50 (DMS-53 [2])?
Answer: The IC50 was 10 µM.

Question: What about the Activity (SK-N-MC [3]) of the same compound?
Answer: Its Activity is 15.2%.

Question: And the Activity (SK-N-MC [4])?
Answer: The Activity was 84%.

Question: What does the source list for `CCN(C)C(=S)NN=C(c1ccccn1)c1ccccn1`?
Answer: Activity (DMS-53 [5]): Active; Activity (DMS-53 [6]): Active; Activity (DMS-53 [7]): Active; Activity (DMS-53 [8]): Active

Question: `CCN(C(=S)NN=C(c1ccccn1)c1ccccn1)c1ccccc1` was tested. Which IC50 (SK-N-MC [1]) did it give?
Answer: The IC50 was 10 nM.

Question: For `CCN(CC)C(=S)NN=C(c1ccccn1)c1ccccn1`, which IC50 (SK-N-MC [1]) is on record?
Answer: Its IC50 is 5 nM.

Question: And the Ratio (SK-N-MC [9])?
Answer: Its Ratio is 2.

Question: For `CCN(CC)C(=S)N/N=C(\c1ccccc1)c1ccccn1`, which IC50 (SK-N-MC [1]) is on record?
Answer: The IC50 was 11 nM.
